Assay results as given in paper PMC12486192 (Clinical Pharmacology in Drug Development, 2025).
Where two headings read alike, the source gives them in different places. Values belong to the molecule of their own block, whether it stands above or below them.

Tests used:
[1] = type: in vivo, human; conditions: Part 1: single oral 400 mg [14C]-imlunestrant solution
In short: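 Healthy women received a single oral 400 mg radiolabelled test compound solution (100 µCi). Urine was collected −12–0, 0–6, 6–12 and 12–24 h, then in 24-h intervals. Feces were pooled 0–24 h, then in 24-h intervals. Collection continued until ≥90% of dose was recovered and ≤1%/day for 2 consecutive days, or Day 22. Vomitus was collected within 4 h. Radioactivity was counted by LSC and reported as % and cumulative % of dose.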

[2] = type: in vivo; conditions: female, human, plasma, po, 400 mg
[3] = Metabolite profiling and identification in plasma and feces; type: in vivo, human; conditions: Part 1: oral 400 mg [14C]-imlunestrant solution
In short: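 Part 1 plasma was sampled predose and 0.5–264 h after the oral radiolabelled dose. It was extracted twice with acetonitrile (3 volumes), dried, and reconstituted in 10 mM ammonium formate pH 9.0:methanol (80:20). Separation was on a C18 column with 10 mM ammonium formate pH 9.0 / methanol, gradient 20% to 90% B. Fecal metabolites were identified if ≥1% of dose across time points.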

[4] = type: in vivo, human
[5] = Safety and tolerability; type: in vivo, human
In short: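 AEs and SAEs were monitored to Day 59 (Part 1) or Day 46 (Part 2), with a follow-up call ~7 days after discharge. Part 2 gave two 200-mg oral tablets, then 4 h later a 45 µg (~1 µCi) radiolabelled IV infusion over 15 min. TEAEs were summarised by treatment, MedDRA v24.0 system organ class and preferred term. Severity (mild/moderate/severe) was graded by the investigator.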

[6] = target: cytochrome P450 (CYP) 3A4 (Homo sapiens, UniProt P08684); assay: In vitro enzyme substrate studies, CYP3A4; type: in vitro ADME
cytochrome P450 (CYP) 3A4, sequence (P08684 whole entry): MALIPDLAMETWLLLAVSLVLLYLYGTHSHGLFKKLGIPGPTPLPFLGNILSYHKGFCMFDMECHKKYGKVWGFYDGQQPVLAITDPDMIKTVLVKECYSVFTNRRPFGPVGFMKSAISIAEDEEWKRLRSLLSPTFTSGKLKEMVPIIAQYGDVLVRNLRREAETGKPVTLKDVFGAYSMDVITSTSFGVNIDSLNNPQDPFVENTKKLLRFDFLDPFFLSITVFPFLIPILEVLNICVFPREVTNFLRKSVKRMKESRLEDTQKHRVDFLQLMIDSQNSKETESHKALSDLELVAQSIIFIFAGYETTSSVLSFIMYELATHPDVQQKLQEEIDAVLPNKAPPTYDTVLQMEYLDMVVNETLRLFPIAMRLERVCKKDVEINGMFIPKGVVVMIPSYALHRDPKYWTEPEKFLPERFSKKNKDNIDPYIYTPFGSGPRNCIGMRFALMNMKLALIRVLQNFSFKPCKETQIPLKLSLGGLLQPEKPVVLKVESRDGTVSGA

[7] = test system: uridine 5′ diphospho‐glucuronosyltransferases (UGTs; including UGT1A1, UGT1A8, UGT1A3, UGT1A9, and UGT1A10); assay: In vitro enzyme substrate studies, UGTs; type: in vitro ADME
[8] = Estimated first-pass metabolism in gut and liver; type: in vivo, human
[9] = Biliary excretion in bile-cannulated rats; type: in vivo; conditions: data not shown
[10] = oral 200‐1200 mg once daily, patients, EMBER; cited from earlier work
[11] = test system: P‐glycoprotein; conditions: in vitro; cited from earlier work
[12] = similar to Biopharmaceutics Classification System Class 2 compounds; cited from earlier work
[13] = cited from earlier work
[14] = Part 2: 45 µg [14C]-imlunestrant (1 µCi) IV infusion
[15] = female, human, plasma, intravenous, 45 µg
[16] = female, human, plasma, iv, 45 µg
[17] = female, human, plasma, po, 400 mg
[18] = Part 1: 400 mg [14C]-imlunestrant oral (N=8)

- Radioactivity recovered in the feces in the first 192 hours [1]: Over 90%
- Total radioactivity excreted via the feces ([1]; mean of 5 participants): 97.3%
- Cmax [2]: 117 ng/mL
- half-life [2]: 33.7 h
- Detectable in plasma up to [3]: up to 264 hours
- Time to Cmax of [14C]‐imlunestrant after start of intravenous infusion [4, 14]: ≤ 15 min
- Time to Cmax of total radioactivity after start of intravenous infusion [4, 14]: ≤ 15 min
- AUC [4, 15]: 1.92 ng·h/mL
- Cmax [4, 15]: 0.585 ng/mL
- Tmax [4, 15]: 0.25 h
- half-life [4, 15]: 32.5 h
- Vd [4, 16]: 1020 L
- clearance [4, 16]: 397 mL/min
- Cmax [4, 17]: 38.7 ng/mL
- Tmax [4, 17]: 4.37 h
- half-life [4, 17]: 32.1 h
- Substrate of CYP3A4 [6]: substrate
- Substrate of UGTs [7]: substrate
- Fraction passing through the portal vein extracted by first‐pass metabolism in the liver [8]: Approximately 30%
- Fraction of oral dose appearing as a glucuronide metabolite in bile [9]: substantial fraction
Structure (SMILES): Oc1ccc2c3c(cnc2c1)-c1ccc(C(F)(F)F)cc1O[C@@H]3c1ccc(OCCN2CC(CF)C2)cc1 [Imlunestrant]
- All TEAEs: % of participants with TEAEs [5, 18]: 100%
- All TEAEs: number of participants with TEAEs [5, 18]: 8
- All TEAEs: number of TEAEs ([5]; Part 2: 400 mg imlunestrant oral tablets + 45 µg [14C]-imlunestrant IV (N=8)): 5
- Tolerability ([5]; single 400 mg oral solution or tablet/intravenous dose, fasted, healthy women): well tolerated
- Dose dependence of Cmax and AUC0‐∞ [10]: dose‐proportional increase
- Geometric mean t1/2 [10]: 25 to 30 h
- Median tmax [10]: approximately 4 hours
- Substrate of the efflux transporter P‐glycoprotein [11]: in vitro substrate
- Permeability [12]: moderate to high

Structure (SMILES): C[C@]12CC[C@@H]3c4ccc(O)cc4C[C@@H](CCCCCCCCC[S+]([O-])CCCC(F)(F)C(F)(F)F)[C@H]3[C@@H]1CC[C@@H]2O (stereo partly drawn) [fulvestrant]
- Solubility [13]: poorly soluble
